Assays:
[1] = biological target: Vascular endothelial growth factor receptor 3 (Homo sapiens, UniProt P35916); assay: Inhibition of VEGFR3 at 10 uM
[2] = biological target: RAC-alpha serine/threonine-protein kinase (Homo sapiens) (UniProt P31749); assay: Inhibition of AKT1 at 10 uM
[3] = biological target: T1, Serine/threonine-protein kinase PLK4 (Homo sapiens) (UniProt O00444); assay: Inhibition of SAK at 10 uM
T1 sequence (whole entry): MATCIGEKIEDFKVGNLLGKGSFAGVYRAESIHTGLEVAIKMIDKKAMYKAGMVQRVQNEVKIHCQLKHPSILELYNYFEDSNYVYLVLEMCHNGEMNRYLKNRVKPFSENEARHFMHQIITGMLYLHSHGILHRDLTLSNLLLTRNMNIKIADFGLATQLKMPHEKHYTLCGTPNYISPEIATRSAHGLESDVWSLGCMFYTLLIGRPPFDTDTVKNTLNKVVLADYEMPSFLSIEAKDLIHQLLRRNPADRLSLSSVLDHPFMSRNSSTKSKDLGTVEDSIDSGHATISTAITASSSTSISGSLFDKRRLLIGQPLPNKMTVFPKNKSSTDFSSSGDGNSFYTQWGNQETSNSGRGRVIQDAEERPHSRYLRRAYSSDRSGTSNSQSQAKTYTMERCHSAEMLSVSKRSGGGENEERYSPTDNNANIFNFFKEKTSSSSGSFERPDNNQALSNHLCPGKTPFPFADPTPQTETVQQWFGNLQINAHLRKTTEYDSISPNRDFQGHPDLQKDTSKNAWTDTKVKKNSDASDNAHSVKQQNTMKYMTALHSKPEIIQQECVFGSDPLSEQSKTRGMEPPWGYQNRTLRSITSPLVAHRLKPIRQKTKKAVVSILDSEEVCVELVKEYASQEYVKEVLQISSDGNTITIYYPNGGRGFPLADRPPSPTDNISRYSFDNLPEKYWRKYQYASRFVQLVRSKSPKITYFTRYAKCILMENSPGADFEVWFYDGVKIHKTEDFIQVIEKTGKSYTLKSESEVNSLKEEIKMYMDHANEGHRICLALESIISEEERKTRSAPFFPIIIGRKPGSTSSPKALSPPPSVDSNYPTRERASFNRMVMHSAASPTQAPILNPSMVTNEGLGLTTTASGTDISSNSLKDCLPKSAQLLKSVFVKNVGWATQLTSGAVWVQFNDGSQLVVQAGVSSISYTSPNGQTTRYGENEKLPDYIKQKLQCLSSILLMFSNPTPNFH

[4] = biological target: Receptor-type tyrosine-protein kinase FLT3 (Homo sapiens) (UniProt P36888); assay: Inhibition of FLT3 at 10 uM
Sequence of Receptor-type tyrosine-protein kinase FLT3 (Homo sapiens) (P36888 whole entry): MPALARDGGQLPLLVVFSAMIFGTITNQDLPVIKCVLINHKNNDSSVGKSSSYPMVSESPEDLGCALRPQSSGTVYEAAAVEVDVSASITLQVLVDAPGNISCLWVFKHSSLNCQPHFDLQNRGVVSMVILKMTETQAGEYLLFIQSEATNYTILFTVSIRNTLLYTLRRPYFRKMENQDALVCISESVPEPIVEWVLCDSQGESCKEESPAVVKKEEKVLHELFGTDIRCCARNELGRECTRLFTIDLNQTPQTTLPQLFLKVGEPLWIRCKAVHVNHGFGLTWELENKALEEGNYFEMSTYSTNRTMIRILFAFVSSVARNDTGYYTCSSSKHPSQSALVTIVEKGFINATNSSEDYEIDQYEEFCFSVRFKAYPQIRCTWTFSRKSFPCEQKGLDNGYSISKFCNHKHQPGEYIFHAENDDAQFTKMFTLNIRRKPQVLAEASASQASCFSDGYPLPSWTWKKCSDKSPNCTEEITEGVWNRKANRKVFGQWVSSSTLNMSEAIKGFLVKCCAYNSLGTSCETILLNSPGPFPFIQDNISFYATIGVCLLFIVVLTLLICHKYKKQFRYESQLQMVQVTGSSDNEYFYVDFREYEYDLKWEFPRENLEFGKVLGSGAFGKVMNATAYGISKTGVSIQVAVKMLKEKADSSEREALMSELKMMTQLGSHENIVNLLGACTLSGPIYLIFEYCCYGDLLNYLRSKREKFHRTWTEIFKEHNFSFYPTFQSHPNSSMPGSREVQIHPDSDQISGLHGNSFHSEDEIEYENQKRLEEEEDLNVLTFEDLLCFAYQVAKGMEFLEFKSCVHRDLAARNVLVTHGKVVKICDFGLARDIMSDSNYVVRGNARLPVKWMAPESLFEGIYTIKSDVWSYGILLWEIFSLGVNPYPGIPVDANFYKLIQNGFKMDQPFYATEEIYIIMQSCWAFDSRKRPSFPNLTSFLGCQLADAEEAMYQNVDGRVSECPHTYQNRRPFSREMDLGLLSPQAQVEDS

[5] = biological target: T2, Ephrin type-B receptor 4 (Homo sapiens) (UniProt P54760); assay: Inhibition of EphB4 at 10 uM
T2 sequence (whole entry): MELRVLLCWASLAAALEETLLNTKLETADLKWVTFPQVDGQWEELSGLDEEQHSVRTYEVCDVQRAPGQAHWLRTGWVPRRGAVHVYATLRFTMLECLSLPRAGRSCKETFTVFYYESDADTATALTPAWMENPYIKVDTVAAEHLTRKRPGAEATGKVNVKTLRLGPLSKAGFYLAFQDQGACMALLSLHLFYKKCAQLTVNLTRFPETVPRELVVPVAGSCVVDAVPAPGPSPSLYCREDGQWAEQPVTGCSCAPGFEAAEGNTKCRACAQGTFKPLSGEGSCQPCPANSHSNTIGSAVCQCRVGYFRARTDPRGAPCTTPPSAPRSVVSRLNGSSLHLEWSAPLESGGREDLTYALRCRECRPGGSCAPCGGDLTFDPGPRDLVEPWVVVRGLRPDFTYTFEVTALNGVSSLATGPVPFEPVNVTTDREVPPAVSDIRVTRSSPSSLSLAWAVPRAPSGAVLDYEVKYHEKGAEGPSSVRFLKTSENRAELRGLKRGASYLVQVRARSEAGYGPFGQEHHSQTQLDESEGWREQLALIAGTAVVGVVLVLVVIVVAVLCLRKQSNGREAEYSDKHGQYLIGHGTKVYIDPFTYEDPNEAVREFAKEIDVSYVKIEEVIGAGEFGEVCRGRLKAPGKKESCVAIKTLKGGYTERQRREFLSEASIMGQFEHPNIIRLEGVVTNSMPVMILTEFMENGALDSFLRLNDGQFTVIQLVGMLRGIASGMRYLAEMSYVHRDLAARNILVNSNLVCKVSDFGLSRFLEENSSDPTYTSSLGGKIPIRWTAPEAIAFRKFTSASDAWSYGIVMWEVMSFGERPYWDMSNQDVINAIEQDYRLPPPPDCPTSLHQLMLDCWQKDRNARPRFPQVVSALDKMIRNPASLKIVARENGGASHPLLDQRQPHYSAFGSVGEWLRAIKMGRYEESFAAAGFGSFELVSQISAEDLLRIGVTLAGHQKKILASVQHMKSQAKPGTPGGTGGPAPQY

[6] = biological target: T3, NUAK family SNF1-like kinase 1 (Homo sapiens) (UniProt O60285); assay: Inhibition of ARK5 at 10 uM
T3 sequence (whole entry): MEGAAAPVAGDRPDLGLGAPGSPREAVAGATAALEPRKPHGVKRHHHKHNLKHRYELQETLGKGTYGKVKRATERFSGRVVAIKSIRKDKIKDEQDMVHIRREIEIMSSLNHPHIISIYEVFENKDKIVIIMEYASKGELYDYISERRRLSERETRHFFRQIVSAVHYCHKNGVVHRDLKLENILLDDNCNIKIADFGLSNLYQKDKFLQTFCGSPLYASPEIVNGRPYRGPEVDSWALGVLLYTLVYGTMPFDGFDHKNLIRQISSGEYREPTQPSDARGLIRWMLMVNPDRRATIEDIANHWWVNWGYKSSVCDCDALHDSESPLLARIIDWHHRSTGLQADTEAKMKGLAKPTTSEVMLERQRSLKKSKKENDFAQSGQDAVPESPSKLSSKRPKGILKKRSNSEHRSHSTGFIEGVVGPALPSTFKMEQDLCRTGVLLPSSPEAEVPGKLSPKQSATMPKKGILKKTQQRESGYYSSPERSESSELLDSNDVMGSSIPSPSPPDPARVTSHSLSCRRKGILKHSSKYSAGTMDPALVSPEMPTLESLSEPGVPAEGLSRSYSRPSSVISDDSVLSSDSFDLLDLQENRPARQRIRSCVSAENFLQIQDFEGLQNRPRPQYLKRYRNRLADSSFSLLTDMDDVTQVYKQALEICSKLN

[7] = biological target: 3-phosphoinositide-dependent protein kinase 1 (Homo sapiens) (UniProt O15530); assay: Inhibition of PDK1 at 10 uM
Sequence of 3-phosphoinositide-dependent protein kinase 1 (Homo sapiens) (O15530 whole entry, looked up): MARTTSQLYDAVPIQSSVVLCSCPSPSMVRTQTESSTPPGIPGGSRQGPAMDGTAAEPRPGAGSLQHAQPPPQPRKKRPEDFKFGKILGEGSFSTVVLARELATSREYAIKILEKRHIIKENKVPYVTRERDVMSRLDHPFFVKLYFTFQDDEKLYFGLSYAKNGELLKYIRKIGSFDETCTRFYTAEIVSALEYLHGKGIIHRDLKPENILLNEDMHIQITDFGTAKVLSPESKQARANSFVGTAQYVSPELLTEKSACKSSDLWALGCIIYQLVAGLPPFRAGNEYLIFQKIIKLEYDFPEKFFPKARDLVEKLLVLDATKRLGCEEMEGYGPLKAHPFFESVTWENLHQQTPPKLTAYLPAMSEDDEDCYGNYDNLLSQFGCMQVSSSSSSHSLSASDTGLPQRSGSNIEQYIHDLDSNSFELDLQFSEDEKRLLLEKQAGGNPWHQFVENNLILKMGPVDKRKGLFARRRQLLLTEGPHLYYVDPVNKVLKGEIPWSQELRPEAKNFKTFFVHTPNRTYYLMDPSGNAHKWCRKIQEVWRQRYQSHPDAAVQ

[8] = tested on: NCI-H460; assay: Antiproliferative activity against human NCI-H460 cells at 100 uM after 48 hrs relative to control; assay type: functional; conditions: NCI-H460, 48 h
Method in brief: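 NCI three-cell-line prescreen (MCF7 breast, NCI-H460 non-small cell lung, SF-268 CNS). Cells inoculated and preincubated in microtiter plates, then exposed to test agent at 10^-4 M for 48 h. Alamar blue end-point read-out. Growth of treated cells expressed as percent of untreated control cells.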

Sequence of Vascular endothelial growth factor receptor 3 (P35916 whole entry): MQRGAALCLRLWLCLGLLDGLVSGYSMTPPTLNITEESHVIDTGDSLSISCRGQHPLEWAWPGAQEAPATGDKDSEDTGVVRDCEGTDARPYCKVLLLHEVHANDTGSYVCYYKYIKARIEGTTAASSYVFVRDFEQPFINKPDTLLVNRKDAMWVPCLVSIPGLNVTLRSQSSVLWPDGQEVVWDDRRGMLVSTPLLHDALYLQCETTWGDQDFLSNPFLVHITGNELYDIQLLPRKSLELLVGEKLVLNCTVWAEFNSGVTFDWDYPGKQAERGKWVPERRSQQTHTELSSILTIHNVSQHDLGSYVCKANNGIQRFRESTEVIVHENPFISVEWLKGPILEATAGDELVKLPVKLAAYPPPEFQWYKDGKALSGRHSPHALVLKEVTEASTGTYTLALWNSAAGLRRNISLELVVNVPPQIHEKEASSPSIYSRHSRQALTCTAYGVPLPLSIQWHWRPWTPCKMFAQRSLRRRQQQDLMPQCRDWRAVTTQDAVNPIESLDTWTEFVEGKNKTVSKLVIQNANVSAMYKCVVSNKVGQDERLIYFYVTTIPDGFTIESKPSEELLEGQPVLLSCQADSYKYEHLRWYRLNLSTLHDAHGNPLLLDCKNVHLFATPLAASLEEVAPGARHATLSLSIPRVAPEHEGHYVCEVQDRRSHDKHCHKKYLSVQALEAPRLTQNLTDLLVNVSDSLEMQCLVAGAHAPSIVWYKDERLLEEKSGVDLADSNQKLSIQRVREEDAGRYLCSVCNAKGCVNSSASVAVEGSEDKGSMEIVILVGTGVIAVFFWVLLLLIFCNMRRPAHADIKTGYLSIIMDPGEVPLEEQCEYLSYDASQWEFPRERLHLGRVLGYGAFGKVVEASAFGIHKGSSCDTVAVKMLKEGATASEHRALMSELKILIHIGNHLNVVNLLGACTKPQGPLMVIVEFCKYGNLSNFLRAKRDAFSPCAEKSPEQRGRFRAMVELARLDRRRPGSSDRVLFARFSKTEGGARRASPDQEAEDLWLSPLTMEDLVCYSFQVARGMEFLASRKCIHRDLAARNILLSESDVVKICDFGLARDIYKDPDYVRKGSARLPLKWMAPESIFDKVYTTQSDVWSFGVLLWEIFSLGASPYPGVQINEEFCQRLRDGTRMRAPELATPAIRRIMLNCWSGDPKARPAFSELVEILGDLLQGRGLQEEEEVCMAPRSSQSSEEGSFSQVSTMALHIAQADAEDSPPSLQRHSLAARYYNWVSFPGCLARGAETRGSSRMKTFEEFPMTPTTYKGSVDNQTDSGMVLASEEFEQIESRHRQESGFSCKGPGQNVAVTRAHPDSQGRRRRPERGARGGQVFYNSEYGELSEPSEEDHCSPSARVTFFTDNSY
Sequence of RAC-alpha serine/threonine-protein kinase (Homo sapiens) (P31749 whole entry): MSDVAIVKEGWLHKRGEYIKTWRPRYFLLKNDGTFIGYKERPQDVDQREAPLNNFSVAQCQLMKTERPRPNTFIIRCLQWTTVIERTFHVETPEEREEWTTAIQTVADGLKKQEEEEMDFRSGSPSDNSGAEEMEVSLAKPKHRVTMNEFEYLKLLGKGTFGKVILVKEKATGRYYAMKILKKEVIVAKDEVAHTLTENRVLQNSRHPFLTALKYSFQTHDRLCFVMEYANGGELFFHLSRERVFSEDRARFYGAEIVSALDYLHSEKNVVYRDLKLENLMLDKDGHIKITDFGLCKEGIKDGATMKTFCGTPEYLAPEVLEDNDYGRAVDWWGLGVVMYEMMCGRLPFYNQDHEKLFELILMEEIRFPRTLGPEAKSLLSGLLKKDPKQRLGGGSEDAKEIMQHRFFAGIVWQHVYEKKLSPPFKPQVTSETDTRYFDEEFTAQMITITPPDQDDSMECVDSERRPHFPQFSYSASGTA

inhibition [1] [%]	inhibition [2] [%]	inhibition [3] [%]	inhibition [4] [%]	inhibition [5] [%]	inhibition [6] [%]	inhibition [7] [%]	SMILES	growth, % of control at 100 µM [8] [%]
< 40	< 40	< 40	< 40	< 40	< 40	< 40	O=C1Cc2cnn(-c3cccc(Cl)c3)c2-c2ccccc2N1	39
< 40	< 40	< 40	–	< 40	< 40	< 40	O=C1Cc2cnn(-c3ccc(Cl)cc3)c2-c2ccccc2N1	41
< 40	< 40	< 40	< 40	< 40	< 40	< 40	Cc1ccc(-n2ncc3c2-c2ccccc2NC(=O)C3)cc1	29
< 40	< 40	< 40	< 40	< 40	< 40	< 40	O=C1Cc2cnn(-c3ccccc3F)c2-c2ccccc2N1	49
< 40	< 40	< 40	< 40	< 40	< 40	< 40	O=C1Cc2cnn(-c3ccc(Br)cc3)c2-c2ccccc2N1	32
< 40	< 40	< 40	< 40	< 40	< 40	< 40	O=C1Cc2cnn(-c3cc(Cl)cc(Cl)c3)c2-c2ccccc2N1	21
< 40	< 40	< 40	< 40	< 40	< 40	< 40	Cc1ccccc1-n1ncc2c1-c1ccccc1NC(=O)C2	49
< 40	< 40	< 40	< 40	< 40	< 40	< 40	O=C1Cc2cnn(-c3ccc(C(F)(F)F)cc3)c2-c2ccccc2N1	28
< 40	< 40	< 40	< 40	< 40	< 40	< 40	O=C1Cc2cnn(-c3ccc([N+](=O)[O-])cc3)c2-c2ccccc2N1	62
< 40	< 40	< 40	< 40	< 40	< 40	< 40	O=C1Cc2cnn(-c3ccc(F)cc3F)c2-c2ccccc2N1	41
< 40	< 40	< 40	< 40	< 40	< 40	< 40	COc1ccc(-n2ncc3c2-c2ccccc2NC(=O)C3)cc1	26
< 40	< 40	< 40	< 40	< 40	< 40	< 40	O=C1Cc2cnn(-c3ccccc3Cl)c2-c2ccccc2N1	53
< 40	< 40	< 40	< 40	< 40	< 40	< 40	O=C1Cc2cnn(-c3ccccc3Br)c2-c2ccccc2N1	44
–	< 40	< 40	< 40	< 40	< 40	< 40	CC(C)(C)c1ccc(-n2ncc3c2-c2ccccc2NC(=O)C3)cc1	11
< 40	< 40	< 40	< 40	< 40	< 40	< 40	O=C1Cc2cnn(-c3ccccc3)c2-c2ccccc2N1	33
